Assay results collected from several papers.
Protocols differ between the studies behind these lines.
BRAF: Serine/threonine-protein kinase B-raf (BRAF, Homo sapiens, UniProt P15056)
BRAF V600E: Serine/threonine-protein kinase B-raf (BRAF, Homo sapiens, UniProt P15056, V600E)

For `CS(=O)(=O)Nc1cccc(-c2csc(NC(=O)CSc3nc4nccnc4c(=O)n3CCc3ccccc3)n2)c1`, the inhibition was 1% (BRAF; enzyme activity, inhibitor; 10 µM).
The inhibition of `Cc1ccc(C(CS(=O)(=O)c2ccccc2)=NN=C2N=C(c3ccc(Br)cc3)CS2)cc1` is reported as 79% (BRAF V600E; enzyme activity, inhibitor, ATP luminescence; 1 µM).
For `COc1cc2ncnc(Nc3ccc(Oc4ccccc4)cc3C)c2cc1OC`, the inhibition was 7% (BRAF; enzyme activity, inhibitor; 1 µM).
With `Cn1cncc1C1=CN(c2ncnc3[nH]cnc23)CCS1` the inhibition was 35.1% (BRAF; enzyme activity, inhibitor, radiometric; 2 µM).
For `O=C(CSc1nc2nccnc2c(=O)n1CCc1ccccc1)Nc1nccs1`, the inhibition was -2% (BRAF V600E; enzyme activity, inhibitor; 10 µM).
For `CCOc1cc(-c2nncn2C)ccc1Nc1ncc2cc(C)nc(NCC(C)(C)C)c2n1`, the inhibition was ≤ 15% (BRAF; cell-free assay, TR-FRET; 1 µM).
The inhibition of `Cc1ccc(N=Nc2sc(NN=C(CS(=O)(=O)c3ccccc3)c3ccc(C)cc3)nc2C)cc1` is reported as 87% (BRAF V600E; enzyme activity, inhibitor, ATP luminescence; 10 µM).
With `CN(C)C1CCN(CC#Cc2nn(C3CCCC3)c3nc(NCc4ccccc4)ncc23)C1` (stereo not shown) the inhibition was 1% (BRAF; enzyme activity, inhibitor, FRET; 10 µM).
`Cc1ccc(C(CS(=O)(=O)c2ccccc2)=NNC2=NC(=O)C(=NNc3ccccc3)S2)cc1` gave an inhibition of 54% (BRAF V600E; enzyme activity, inhibitor, ATP luminescence; 0.1 µM).
With `COc1cc(-c2cc(-c3ccc(N4CCNCC4)cc3)cnc2N)cc(OC)c1OC` the inhibition was 5% (BRAF V600E; enzyme activity, inhibitor; 0.1 µM).
